Test results taken from ChEMBL document CHEMBL1221337, “The unsaturated acyclic nucleoside analogues bearing a sterically constrained (Z)-4'-benzamido-2'-butenyl moiety: Synthesis, X-ray crystal structure study, cytostatic and antiviral activity evaluations” (Bioorg Med Chem, 2010).
pIC50: −log10 of the molar value. The source made the active and inactive calls. The rule behind the calls is not given here.

Experiments:
HEL = assay: Cytotoxicity against HEL cells assessed as cell viability after 3 days by coulter counting; assay type: cell-based; settings: human, 72 h
Outline: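 HEL cells were seeded at 5 × 10³ cells/well and allowed to proliferate 24 h. Medium with test compound at different concentrations was then added, and cells were incubated 3 days at 37 °C. Cell number was counted by Coulter counter. CC50 (50% reduction in cell number versus untreated controls) was read from plots of cell number (% of control) against concentration.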

[1] = tested on: Vesicular stomatitis virus; assay: Antiviral activity against Vesicular stomatitis virus infected in human HeLa cells assessed as inhibition of virus-induced cytopathicity; assay type: functional, organism-based
Outline: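 Confluent HeLa cultures were infected with 100 CCID50 of virus. Unadsorbed virus was removed after 1 h, and compound was added at serial concentrations (200, 40, 8…). Viral cytopathic effect was read when untreated virus-infected control wells reached full cytopathicity.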

[2] = tested on: Mammalian orthoreovirus 1; assay: Antiviral activity against Reovirus 1 infected in Vero cells assessed as inhibition of virus-induced cytopathicity; assay type: functional, organism-based
Outline: (§1)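 Confluent cell monolayers in 96-well plates were inoculated with 100 CCID50 of virus. After 1 h adsorption, residual virus was removed. Cultures were then incubated with test compound at varying concentrations (200, 40, 8... µM). Viral cytopathicity was scored once it reached completion in untreated infected controls. Host cells: HEL for HSV-1 KOS and HSV-2 G; Vero for the Vero lines; HeLa for the HeLa lines.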

Coxsackievirus B4 [3] = assay: Antiviral activity against Coxsackievirus B4 infected in Vero cells assessed as inhibition of virus-induced cytopathicity; assay type: functional, organism-based; outline: as §1
SK-BR-3 = assay: Cytotoxicity against human SK-BR-3 cells after 72 hrs by MTT assay; assay type: functional, cell-based; settings: SK-BR-3, 72 h
Outline: (§2)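 Adherent cells were plated at 3000–6000 cells/well on day 0, according to doubling time. Compound was added as five 10-fold dilutions (1 × 10⁻⁸–1 × 10⁻⁴ M), with DMSO ≤0.1%, and incubated 72 h. Read-out was MTT absorbance converted to percentage growth versus untreated wells on the same plate. IC50 was obtained by linear regression between bracketing concentrations; the highest concentration was reported as ">" if not reached. Quadruplicates, three experiments.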

HeLa [4] = assay: Cytotoxicity against human HeLa cells assessed as cell viability after 3 days by coulter counting; assay type: cell-based; settings: 72 h
HeLa [5] = assay: Cytotoxicity against human HeLa cells after 72 hrs by MTT assay; assay type: functional, cell-based; outline: as §2
[6] = tested on: Vesicular stomatitis virus; assay: Antiviral activity against Vesicular stomatitis virus infected in HEL cells assessed as inhibition of virus-induced cytopathicity; assay type: functional, organism-based
Sindbis virus = assay: Antiviral activity against Sindbis virus infected in Vero cells assessed as inhibition of virus-induced cytopathicity; assay type: functional, organism-based; outline: as §1
Human respirovirus 3 = assay: Antiviral activity against Parainfluenza 3 infected in Vero cells assessed as inhibition of virus-induced cytopathicity; assay type: functional, organism-based; outline: as §1
Coxsackievirus B4 [7] = assay: Antiviral activity against Coxsackievirus B4 infected in human HeLa cells assessed as inhibition of virus-induced cytopathicity; assay type: functional, organism-based; outline: as §1
SW-620 = assay: Cytotoxicity against human SW620 cells after 72 hrs by MTT assay; assay type: functional, cell-based; settings: SW-620, 72 h; outline: as §2
MCF7 = assay: Cytotoxicity against human MCF7 cells after 72 hrs by MTT assay; assay type: functional, cell-based; settings: MCF7, 72 h; outline: as §2
Influenza A virus = assay: Antiviral activity against influenza A virus H1N1; H3N2 infected in MDCK cells assessed as inhibition of virus-induced cytopathicity; assay type: functional, organism-based
Outline: (§3)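 MDCK cells, nearly confluent in microtiter plates, were infected with 100 CCID50 per well. After 1 h adsorption, the inoculum was washed off. Cells were incubated with graded compound concentrations (200, 40, 8…). Cytopathicity was recorded at completion in untreated infected controls.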

HEp-2 = assay: Cytotoxicity against human Hep2 cells after 72 hrs by MTT assay; assay type: functional, cell-based; settings: HEp-2, 72 h; outline: as §2
Vero = assay: Cytotoxicity against african green monkey Vero cells assessed as cell viability after 3 days by coulter counting; assay type: cell-based; settings: chlorocebus sabaeus, 72 h
MIA PaCa-2 = assay: Cytotoxicity against human MIAPaCa2 cells after 72 hrs by MTT assay; assay type: functional, cell-based; settings: MIA PaCa-2, 72 h; outline: as §2
[8] = tested on: Respiratory syncytial virus; assay: Antiviral activity against Respiratory syncytial virus infected in human HeLa cells assessed as inhibition of virus-induced cytopathicity; assay type: functional, organism-based; outline: as §1
MDCK = assay: Cytotoxicity against MDCK cells assessed as cell viability after 3 days by coulter counting; assay type: cell-based, Canis lupus familiaris; settings: dog, 72 h
Human alphaherpesvirus 2 = assay: Antiviral activity against HSV2 G infected in HEL cells assessed as inhibition of virus-induced cytopathicity; assay type: functional, organism-based; settings: strain G; outline: as §1
Influenza B virus = assay: Antiviral activity against influenza B virus infected in MDCK cells assessed as inhibition of virus-induced cytopathicity; assay type: functional, organism-based; outline: as §3
Punta Toro virus = assay: Antiviral activity against Punta Toro virus infected in Vero cells assessed as inhibition of virus-induced cytopathicity; assay type: functional, organism-based; outline: as §1
[9] = Cytotoxicity against human WI38 cells after 72 hrs by MTT assay; assay type: cell-based; settings: WI-38, 72 h; outline: as §2
Vaccinia virus = assay: Antiviral activity against Vaccinia virus infected in HEL cells assessed as inhibition of virus-induced cytopathicity; assay type: functional, organism-based; settings: Orthopoxvirus vaccinia
Human alphaherpesvirus 1 = assay: Antiviral activity against HSV1 KOS infected in HEL cells assessed as inhibition of virus-induced cytopathicity; assay type: functional, organism-based; outline: as §1

Compound	Activity (HEL)	inhibition [1]	inhibition [2]	inhibition (Coxsackievirus B4 [3])	pIC50 (SK-BR-3)	Activity (HeLa [4])	pIC50 (HeLa [5])	inhibition [6]	inhibition (Sindbis virus)	inhibition (Human respirovirus 3)	inhibition (Coxsackievirus B4 [7])	pIC50 (SW-620)	pIC50 (MCF7)	inhibition (Influenza A virus)	pIC50 (HEp-2)	Activity (Vero)	pIC50 (MIA PaCa-2)	inhibition [8]	Activity (MDCK)	inhibition (Human alphaherpesvirus 2)	also measured
Nc1ncnc2c1ncn2C/C=C\CNC(=O)c1ccccc1	Non-toxic	inactive	inactive	inactive	< 4.00	Non-toxic	< 4.00	inactive	inactive	inactive	inactive	< 4.00	< 4.00	inactive	< 4.00	Non-toxic	< 4.00	inactive	Non-toxic	inactive	inhibition (Influenza B virus): inactive; inhibition (Punta Toro virus): inactive; pIC50 [9]: < 4.00; inhibition (Vaccinia virus): inactive; inhibition (Human alphaherpesvirus 1): inactive
Cc1cn(C/C=C\CNC(=O)c2ccccc2)c(=O)[nH]c1=O	Non-toxic	inactive	inactive	inactive	< 4.00	Non-toxic	< 4.00	inactive	inactive	inactive	inactive	< 4.00	< 4.00	inactive	< 4.00	Non-toxic	< 4.00	inactive	Non-toxic	inactive	inhibition (Influenza B virus): inactive; inhibition (Punta Toro virus): inactive; pIC50 [9]: 5.37; inhibition (Vaccinia virus): inactive; inhibition (Human alphaherpesvirus 1): inactive
O=C(NC/C=C\Cn1ccc(=O)[nH]c1=O)c1ccc(F)cc1	Non-toxic	inactive	inactive	inactive	< 4.00	Non-toxic	< 4.00	inactive	inactive	inactive	inactive	< 4.00	5.57	inactive	< 4.00	Non-toxic	< 4.00	inactive	Non-toxic	inactive	inhibition (Influenza B virus): inactive; inhibition (Punta Toro virus): inactive; pIC50 [9]: < 4.00; inhibition (Vaccinia virus): inactive; inhibition (Human alphaherpesvirus 1): inactive
Nc1ccn(C/C=C\CNC(=O)c2ccccc2)c(=O)n1	Non-toxic	inactive	inactive	inactive	4.14	Non-toxic	< 4.00	inactive	inactive	inactive	inactive	< 4.00	4.50	inactive	< 4.00	Non-toxic	< 4.00	inactive	Non-toxic	inactive	inhibition (Influenza B virus): inactive; inhibition (Punta Toro virus): inactive; pIC50 [9]: 5.38; inhibition (Vaccinia virus): inactive; inhibition (Human alphaherpesvirus 1): inactive
Cc1cn(C/C=C\CNC(=O)c2ccc(F)cc2)c(=O)[nH]c1=O	Non-toxic	inactive	inactive	inactive	< 4.00	Non-toxic	< 4.00	inactive	inactive	inactive	inactive	< 4.00	4.62	inactive	< 4.00	Non-toxic	< 4.00	inactive	Non-toxic	inactive	inhibition (Influenza B virus): inactive; inhibition (Punta Toro virus): inactive; pIC50 [9]: 7.00; inhibition (Vaccinia virus): inactive; inhibition (Human alphaherpesvirus 1): inactive
